Values after ≈ are worked out from the molar mass of the structure shown. Active and inactive are the calls of the source. The calls are words filed in the database; no cut-off is given here.
What was measured:
[1] = Inhibition of Hedgehog signaling pathway in mouse ASZ001 cells assessed as decrease in Gli1 mRNA expression after 48 hrs by qRT-PCR analysis; format: cell-based; details: ASZ001, 48 h
Method in brief: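 Hh-dependent murine basal cell carcinoma line ASZ001; read-out is Gli1 mRNA expression. IC50 given as mean ± SEM of at least two separate experiments, each run in triplicate.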

[2] = Microsomal stability in human liver microsomes assessed as half-life at 1 uM in presence of NADPH/phosphate buffer by LC-MS/MS analysis; format: ADME, Microsome
[3] = Microsomal stability in human liver microsomes assessed as intrinsic clearance at 1 uM in presence of NADPH/phosphate buffer by LC-MS/MS analysis; format: ADME, Microsome; details: read-out: CLH
Mus musculus [4] = species on record: Mus musculus; experiment: Potency index, ratio of ITZ IC50 to test compound IC50 for inhibition of Hedgehog signaling pathway in mouse ASZ001 cells assessed as decrease in Gli1 mRNA expression after 48 hrs by qRT-PCR analysis; format: cell-based
[5] = Solubility in PBS at pH 7.4 under shaking condition by HPLC analysis; format: physicochemical
Mus musculus [6] = species on record: Mus musculus; experiment: Inhibition of Hedgehog signaling pathway in mouse C3H10T1/2 cells assessed as reduction in recombinant mouse sonic hedgehog/oxysterol-induced Gli1 mRNA expression by q-PCR analysis; format: cell-based
[7] = Growth inhibition of human HC04 cells assessed as decrease in cell viability after 72 hrs by CellTiter96 AQueous non radioactive cell proliferation assay
Method in brief: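 HC-04 is a human hepatocyte-derived line rich in drug-metabolizing enzymes. Anti-proliferative activity is reported as GI50.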

[8] = Aqueous solubility of the compound; format: physicochemical; details: buffer
[9] = Drug metabolism in human liver microsomes assessed as increase in oxidized metabolite formation at 1 uM in presence of NADPH by LC-MS/MS analysis; format: ADME, Microsome
[10] = Drug metabolism in human liver microsomes assessed as increase in 1-(4-(((2S,4R)-2-(2,4-dichlorophenyl)-2-methyl-1,3-dioxolan-4-yl)methoxy)phenyl)piperazine formation at 1 uM in presence of NADPH by LC-MS/MS analysis; format: ADME, Microsome
[11] = Solubility in PBS at pH 4 under shaking condition by HPLC analysis; format: physicochemical
MEF = experiment: Inhibition of Hedgehog signaling pathway in Sufu-deficient mouse MEF cells assessed as decrease in Gli1 mRNA expression by q-PCR analysis relative to control; format: cell-based
[12] = Drug level in human liver microsomes treated with 1-(4-(4-(((2S,4R)-2-(2,4-dichlorophenyl)-2-methyl-1,3-dioxolan-4-yl)methoxy)phenyl)piperazin-1-yl)-3-(3-hydroxyphenyl)propan-1-one formation at 1 uM in presence of NADPH by LC-MS/MS analysis; format: ADME, Microsome
[13] = Drug level in human liver microsomes treated with 1-(4-(4-(((2S,4R)-2-(2,4-dichlorophenyl)-2-methyl-1,3-dioxolan-4-yl)methoxy)phenyl)piperazin-1-yl)-2-(3-hydroxyphenyl)ethanone assessed as increase in 1-(4-(((2S,4R)-2-(2,4-dichlorophenyl)-2-methyl-1,3-dioxolan-4-yl)methoxy)phenyl)piperazine formation at 1 uM in presence of NADPH by LC-MS/MS analysis; format: ADME, Microsome

Row | Structure (SMILES) | IC50 [1] [nM] | half-life at 1 µM [2] [min] | microsomal CLint at 1 µM [3] [µL/min/mg] | also measured
1 | C[C@]1(c2ccc(Cl)cc2Cl)OC[C@@H](COc2ccc(N3CCN(C(=O)c4ccc(O)cc4)CC3)cc2)O1 | 580 |  |  | 
2 | C[C@]1(c2ccc(Cl)cc2Cl)OC[C@@H](COc2ccc(N3CCN(CCCc4cccc(O)c4)CC3)cc2)O1 | 870 | 14 | 50 | solubility [11]: 0.13 µM (≈ 0.0725 µg/mL); solubility [5]: 0.02 µM (≈ 0.0112 µg/mL)
3 | C[C@]1(c2ccc(Cl)cc2Cl)OC[C@@H](COc2ccc(N3CCN(C(=O)c4cccnc4)CC3)cc2)O1 | 1300 |  |  | 
4 | C[C@]1(c2ccc(Cl)cc2Cl)OC[C@@H](COc2ccc(N3CCN(C(=O)N/N=C/c4ccc(O)cc4)CC3)cc2)O1 | 960 | 11.4 | 60 | solubility [11]: 0.05 µM (≈ 0.0293 µg/mL); solubility [5]: 0.02 µM (≈ 0.0117 µg/mL)
5 | C[C@@]1(c2ccc(Cl)cc2Cl)OC[C@@H](COc2ccc(N3CCN(C(=O)N/N=C/c4cccc(O)c4)CC3)cc2)O1 | 580 |  |  | 
6 | C[C@]1(c2ccc(Cl)cc2Cl)OC[C@@H](COc2ccc(N3CCN(C(=O)c4ccncc4)CC3)cc2)O1 | 570 |  |  | 
7 | COc1cccc(CCC(=O)N2CCN(c3ccc(OC[C@@H]4CO[C@](C)(c5ccc(Cl)cc5Cl)O4)cc3)CC2)c1 | 460 |  |  | 
8 | C[C@]1(c2ccc(Cl)cc2Cl)OC[C@@H](COc2ccc(N3CCN(C(=O)c4ccccn4)CC3)cc2)O1 | 1420 |  |  | 
9 | C[C@]1(c2ccc(Cl)cc2Cl)OC[C@@H](COc2ccc(N3CCN(C(=O)CCCc4ccc(O)cc4)CC3)cc2)O1 | 470 |  |  | 

Now those with a lower IC50 [1], led by results:

Row | IC50 [1] [nM] | half-life at 1 µM [2] [min] | microsomal CLint at 1 µM [3] [µL/min/mg] | Structure (SMILES) | also measured
10 | 220 |  |  | C[C@]1(c2ccc(Cl)cc2Cl)OC[C@@H](COc2ccc(N3CCN(C(=O)/C=C/c4cccc(O)c4)CC3)cc2)O1 | 
11 | 360 |  |  | C[C@]1(c2ccc(Cl)cc2Cl)OC[C@@H](COc2ccc(N3CCN(C(=O)/C=C/c4ccc(O)cc4)CC3)cc2)O1 | 
12 | 260 | 15.9 | 43 | C[C@]1(c2ccc(Cl)cc2Cl)OC[C@@H](COc2ccc(N3CCN(C(=O)c4cccc(O)c4)CC3)cc2)O1 | 
13 | 81 | 3.2 | 218 | C[C@]1(c2ccc(Cl)cc2Cl)OC[C@@H](COc2ccc(N3CCN(C(=O)CCc4cccc(O)c4)CC3)cc2)O1 | Ratio IC50 (Mus musculus [4]): 2; solubility [5]: 0.03 µM (≈ 0.0171 µg/mL); inhibition (Mus musculus [6]): Active; GI50 at 72 h [7]: 13200 nM; solubility [8]: Soluble
14 | 380 | 20.4 | 33.9 | C[C@]1(c2ccc(Cl)cc2Cl)OC[C@@H](COc2ccc(N3CCN(C(=O)Cc4cccc(O)c4)CC3)cc2)O1 | Drug metabolism [9]: Metabolite_Detected; Drug metabolism [10]: Metabolite_Detected
15 | 280 |  |  | C[C@]1(c2ccc(Cl)cc2Cl)OC[C@@H](COc2ccc(N3CCN(C(=O)c4ccc(N)cc4)CC3)cc2)O1 | 
16 | 89 | 6.6 | 105 | C[C@]1(c2ccc(Cl)cc2Cl)OC[C@@H](COc2ccc(N3CCN(C(=O)CCc4ccc(O)c(O)c4)CC3)cc2)O1 | solubility [5]: 0.84 µM (≈ 0.494 µg/mL)
17 | 160 |  |  | C[C@]1(c2ccc(Cl)cc2Cl)OC[C@@H](COc2ccc(N3CCN(C(=O)c4ccc([N+](=O)[O-])cc4)CC3)cc2)O1 | 
18 | 140 |  |  | CCC(C)n1ncn(-c2ccc(N3CCN(c4ccc(OCC5COC(Cn6cncn6)(c6ccc(Cl)cc6Cl)O5)cc4)CC3)cc2)c1=O (stereo unspecified) [ITRACONAZOLE] | inhibition (Mus musculus [6]): Active; inhibition (MEF): inactive
19 | 230 |  |  | C[C@]1(c2ccc(Cl)cc2Cl)OC[C@@H](COc2ccc(N3CCN(C(=O)CCc4ccccc4)CC3)cc2)O1 | 
20 | 120 |  |  | C[C@]1(c2ccc(Cl)cc2Cl)OC[C@@H](COc2ccc(N3CCN(C(=O)N/N=C/c4cccc(O)c4)CC3)cc2)O1 | 
21 | 260 |  |  | C[C@]1(c2ccc(Cl)cc2Cl)OC[C@@H](COc2ccc(N3CCN(C(=O)CCc4ccc(O)cc4)CC3)cc2)O1 | 
22 | 22 | 50.7 | 13.7 | C[C@]1(c2ccc(Cl)cc2Cl)OC[C@@H](COc2ccc(N3CCNCC3)cc2)O1 | Drug uptake [12]: Active; Drug uptake [13]: Active; inhibition (Mus musculus [6]): Active; inhibition (MEF): inactive; GI50 at 72 h [7]: 27300 nM; solubility [8]: Soluble
